# Marks after values point to notes of the source that are not given here.
# Columns and labels:
# [1] = test system: Salmonella Typhimurium (TA98, TA100, TA1535 and TA1537) and Escherichia coli WP2uvrA; test: Bacterial reverse mutation assays; format: cell-based; conditions: up to 5,000 μg/plate, with or without S9‐mix
# [2] = Incubation of; conditions: for 3‐NOP concentration remaining at t = 24 h: 38°C
# [3] = test system: dairy cows, beef cattle and sheep; conditions: 100 mg 3‐NOP/kg DMI; cited from earlier work
# [4] = test system: Salmonella Typhimurium strains TA98, TA100, TA102, TA1535 and TA1537; test: Ames microsuspension test; format: cell-based; conditions: 1.6 to 500 μg/plate, with and without metabolic activation
# [5] = Octanol–water partition coefficient; format: physicochemical
# [6] = test system: human lymphoblastoid TK6 cells; test: In vitro micronucleus assay; conditions: with and without S9, up to 1,220 μg/mL
# [7] = Incubation of 14C‐3‐NOP in liver fractions; format: in vitro ADME; conditions: Sprague-Dawley, rat, liver cytosol
# In short: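 14C-labelled test compound was incubated with or without NAD+ in liver S9, cytosol and microsomes from Sprague–Dawley rat, Wistar Han rat, Beagle dog and human. Aliquots were taken at several time points and the proteins precipitated. Supernatants were analysed by liquid scintillation counting and radio-HPLC, and half-life was derived from the time course.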
# [8] = Third in vitro rumen fluid trial; conditions: for 3‐NOP concentration remaining after 16 h: 39°C
# [9] = Eye irritation study
# [10] = test system: Holstein Friesian dairy cows; test: Tolerance study in dairy cows; format: in vivo; conditions: for Dry matter intake: 56 days
# [11] = First in vivo toxicokinetic study; parameters: species or system male Wistar rats
# In short: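 Male Wistar rats received a single oral dose of 500 mg/kg bw 14C-labelled test compound under OECD TG 417 and were killed 48 h post-dose. Total radioactivity was measured in plasma, excreta and selected organs and tissues. Tissue levels were expressed as μg test-compound-eq/g and recovery as % of applied dose.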
# [12] = test system: bone marrow cells of Wistar WI (Han) rats; test: In vivo micronucleus test, oral gavage
# [13] = test system: CByB6F1 Hybrid mice; test: 28‐day oral gavage study with toxicokinetic evaluation of NOPA; format: in vivo
# [14] = test system: Wistar rats; test: 2‐year carcinogenicity study; format: in vivo
# [15] = 90.2 mg 3‐NOP/kg feed DM (× 0.8)
# [16] = 106.8 mg 3‐NOP/kg feed DM (× 1)
# [17] = 220.4 mg 3‐NOP/kg feed DM (× 2)
# [18] = males, 700 mg/kg bw per day (control 0/10)
smiles,measurement,setting,value
"O=[N+]([O-])OCCCO [3‐NOP, propan‐1,3‐diol‐mononitrate]",Revertant colonies,[1],No increase in the mean number of revertant colonies
same,Radioactivity in the non‐dissolved fractions,[2]; 2.2 mg/L,≤ 5.5%
same,3‐NOP concentration remaining at t = 24 h,"[2]; 2.2 mg/L, anaerobic",0%
same,Radioactivity in the non‐dissolved fractions,[2]; 23 mg/L,7%
same,3‐NOP concentration remaining at t = 24 h,"[2]; 23 mg/L, anaerobic",< 0.1%
same,Radioactivity in the trapped gas phases,"[2]; 23 or 2.2 mg/L, up to 24 h at 38°C, anaerobic, pH about 6.2",≤ 0.1 % of the total radioactivity
same,3‐NOP concentration remaining,[2]; after 6 h,54%
same,3‐NOP concentration remaining,[2]; after 12 h,6%
same,"Abiotic degradation of 3‐NOP to propane‐1,3‐diol",[2]; control samples (no or only minor),9.8%
same,Decrease of CH4,[3],about 20%
same,Revertant colonies,[4],No significant increase in the mean number of revertant colonies
same,log KOW,[5],0.399
same,"Micronuclei, overall result",[6],weak increase in micronuclei
same,half-life,[7],42 min
same,3‐NOP concentration remaining after 16 h,"[8]; 1 mg/L, anaerobic, n = 6",0.9%
same,3‐NOP concentration remaining after 16 h,"[8]; aerobic control, n = 2",39.4%
same,Radioactivity in the non‐dissolved fractions,"[8]; sheep, goat and cow rumen fluids, 1 mg/L, 16 h at 39°C, anaerobic",≤ 5.5%
same,Eye irritation potential,[9],eye irritant
same,ALT,[10]; [15],27* U/L
same,Albumin,[10]; [15],36 g/L
same,Amylase,[10]; [15],34 U/L
same,Body weight,[10]; [15],676 kg
same,Body weight change,[10]; [15],43.6 kg
same,Fat yield,[10]; [15],0.81 kg/day
same,Fibrinogen,[10]; [15],0.88 g/L
same,Haematocrit,[10]; [15],28* %
same,Haemoglobin d56,[10]; [15],110 g/L
same,LDH d56,[10]; [15],1249 U/L
same,Mean corpuscular haemoglobin,[10]; [15],16.5* pg
same,Milk yield,[10]; [15],28.7 kg/day
same,Monocytes d5,[10]; [15],4.8e+08 L⁻¹
same,Monocytes d56,[10]; [15],3.1e+08 L⁻¹
same,Ovary absolute size,[10]; [15],31.9 g
same,Ovary relative size,[10]; [15],0.048 g per kg final bw
same,Protein yield,[10]; [15],0.92 kg/day
same,Prothrombin time,[10]; [15],27.3* s
same,Red blood cells,[10]; [15],6.52* ×10^12/L
same,Water consumption,[10]; [15],95.9 kg/day
same,Dry matter intake,[10]; [15],22.9 kg/day
same,ALT,[10]; [16],27* U/L
same,Albumin,[10]; [16],36 g/L
same,Amylase,[10]; [16],34 U/L
same,Body weight,[10]; [16],675 kg
same,Body weight change,[10]; [16],42.2 kg
same,Ca,[10]; [16],2.47* mmol/L
same,Energy corrected milk,[10]; [16],22.7 kg/day
same,Fat yield,[10]; [16],0.74 kg/day
same,Fibrinogen,[10]; [16],0.93 g/L
same,Haematocrit,[10]; [16],28* %
same,Haemoglobin d56,[10]; [16],109 g/L
same,LDH d56,[10]; [16],1245 U/L
same,Milk yield,[10]; [16],27.5 kg/day
same,Monocytes d5,[10]; [16],4.6e+08 L⁻¹
same,Ovary absolute size,[10]; [16],29.7 g
same,Ovary relative size,[10]; [16],0.040 g per kg final bw
same,Protein yield,[10]; [16],0.88 kg/day
same,Red blood cells,[10]; [16],6.39* ×10^12/L
same,Total cholesterol,[10]; [16],4.18* mmol/L
same,Triglycerides,[10]; [16],0.130 mmol/L
same,Water consumption,[10]; [16],94.6 kg/day
same,Dry matter intake,[10]; [16],22.8 kg/day
same,ALT,[10]; [17],24* U/L
same,Albumin,[10]; [17],35* g/L
same,Amylase,[10]; [17],31* U/L
same,Body weight,[10]; [17],670 kg
same,Body weight change,[10]; [17],36.6 kg
same,Ca,[10]; [17],2.40 mmol/L
same,Energy corrected milk,[10]; [17],24.7* kg/day
same,Fat yield,[10]; [17],0.89* kg/day
same,Fibrinogen,[10]; [17],1.00* g/L
same,Haematocrit,[10]; [17],27* %
same,Haemoglobin d56,[10]; [17],103* g/L
same,LDH d56,[10]; [17],1034* U/L
same,Mean corpuscular haemoglobin,[10]; [17],16 pg
same,Milk yield,[10]; [17],27.5 kg/day
same,Monocytes d5,[10]; [17],0.43* ×10^9/L
same,Ovary absolute size,[10]; [17],25.8* g
same,Protein yield,[10]; [17],0.91 kg/day
same,Prothrombin time,[10]; [17],27.0* s
same,Red blood cells,[10]; [17],6.42* ×10^12/L
same,Total cholesterol,[10]; [17],4.18* mmol/L
same,Triglycerides,[10]; [17],0.124* mmol/L
same,Water consumption,[10]; [17],87.0* kg/day
same,Dry matter intake,[10]; [17],21.8* kg/day
same,Number of cows with signs of liver chronic inflammation (out of 8),[10]; 0.8× group (control 2),0
same,Number of cows with signs of liver chronic inflammation (out of 8),[10]; 1× group (control 2),3
same,DM intake less than in the control group,[10]; 2× group,4%
same,Energy corrected milk yield increase compared with the control,[10]; 2× group,7%
same,Number of cows with signs of liver chronic inflammation (out of 8),[10]; 2× group (control 2),5
same,Mean overall recovery of the radioactivity applied,[11]; 48 h,28%
same,"Radioactivity recovered from tissues, organs and carcass",[11]; 48 h,5.5 % of the dose
same,Radioactivity remaining in gastrointestinal content,[11]; 48 h,0.2 % of the dose
same,Radioactivity concentration in adrenal glands,[11]; 48 h after 500 mg/kg bw,113.9 μg 3‐NOP‐eq/g
same,Radioactivity concentration in brain,[11]; 48 h after 500 mg/kg bw,31.2 μg NOP‐eq/g
same,Radioactivity concentration in fat,[11]; 48 h after 500 mg/kg bw,23.5 μg NOP‐eq/g
same,Radioactivity concentration in kidney,[11]; 48 h after 500 mg/kg bw,71.6 μg 3‐NOP‐eq/g
same,Radioactivity concentration in liver,[11]; 48 h after 500 mg/kg bw,139.6 μg 3‐NOP‐eq/g
same,Radioactivity concentration in muscle,[11]; 48 h after 500 mg/kg bw,27.1 μg NOP‐eq/g
same,Radioactivity recovered in total excreta,[11]; at 48 h,20 % of the dose
same,Radioactivity recovered in urine,[11]; first 24 h,17.6 % of the dose
same,Radioactivity recovered in urine,[11]; interval 24‐48 h,0.3 % of the dose
same,Cmax radioactivity in plasma,[11]; single oral 500 mg/kg bw,about 600 μg 3‐NOP‐eq/g
same,Radioactivity in plasma after 48 h,[11]; single oral 500 mg/kg bw,27 μg 3‐NOP‐eq/g
same,Time of Cmax radioactivity in plasma,[11]; single oral 500 mg/kg bw,1 h
same,Radioactivity excreted in faeces,[11]; within 48 h,2.3 % of the dose
same,In vivo MN test result,"[12]; 375, 750 and 1,500 mg/kg bw by gavage",Equivocal results
same,Dose showing severe symptoms and mortality,"[12]; dose‐range finding test, gavage","2,000 mg/kg bw"
same,Reduction in mean overall food consumption,"[13]; 700 mg/kg bw per day, vs control",6%
same,NOAEL,[13]; blood biochemical changes at 300 mg/kg bw per day,100 mg 3‐NOP/kg bw per day
same,Decrease of absolute thymus weight,"[13]; males, 700 mg/kg bw per day",22%
same,Decrease of relative thymus weight,"[13]; males, 700 mg/kg bw per day",23%
same,Incidence of mild inflammation of the eye striated muscle,[13]; [18],4/10
same,Incidence of minimal to mild adrenal cortical vacuolation,[13]; [18],4/10
same,NOAEL,[14]; benign gastrointestinal mesenchymal tumours in small intestines,100 mg 3‐NOP/kg bw per day
same,Benign mesenchymal cell tumours (PWG),"[14]; females, 300 mg/kg bw per day",three

# From PMC8603004 (EFSA Journal, 2021)
